Screening data from PubChem.
Compounds with a hit are over-represented: about 3.1% of the library has one in this group of screens.
VIM-2 inh – VIM-2 metallo-beta-lactamase inhibitors, primary screen, biochemical, epi-absorbance readout, Pseudomonas aeruginosa enzyme; purified VIM-2, nitrocefin hydrolysis, epi-absorbance fluorescence; AID 1527, 2009; inhibition, % at 5.6 µM; 290,000 compounds, 0.89% hits;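 active means inhibition above the mean of all tested compounds plus 3 SD, cutoff set per screening run, cut at about 7.5% in these data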;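 further: red hydrolysis product quenches plate fluorescence so inhibitors raise well fluorescence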
NS3 helicase inh – inhibitors of HCV NS3 helicase, primary screen, biochemical, Cy5 molecular beacon fluorescence; Hepatitis C virus NS3 helicase; NS3 helicase DNA unwinding; inhibition, % at 10.9 µM; 290,000 compounds, 0.56% hits; AID 1800, 2009;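 active means inhibition above the mean of all tested compounds plus 3 SD, set per campaign, cut at about 35% in these data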
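System: NS3 helicase fragment of HCV / Schedule: 1 h at 25 °C / Control set: DMSO alone as 0% and 110 µM thioflavine S as 100% / Reagent: Cy5/quencher beacon DNA duplex and ATP to start / Technique: Cy5 fluorescence / Replication: singlicate / Evaluation: % inhibition of end-to-start signal ratio versus controls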
IMP-1 inhibitor – IMP-1 metallo-beta-lactamase inhibitors, primary screen, biochemical, epi-absorbance readout, Pseudomonas aeruginosa enzyme. purified IMP-1, nitrocefin hydrolysis, epi-absorbance fluorescence. AID 1556, 2009. inhibition, % at 5.6 µM. metallo-beta-lactamase IMP-1 (Pseudomonas aeruginosa). 290,000 compounds, 0.45% hits;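 active means inhibition above the mean plus 3 SD of all compounds in the same screening run, cut at about 4.5% in these data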
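Assay system: purified recombinant IMP-1 beta-lactamase. Input: IMP-1 0.2 nM before substrate addition. Buffer or medium: Zinc- and detergent-supplemented HEPES buffer, pH 7.1. Schedule: 25 °C, 15 min preincubation, 25 min reaction. Signal: Epi-absorbance fluorescence, 480 nm excitation, 530 nm emission. Evaluation: percent inhibition from optical density relative to buffer-blank wells.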
PHOSPHO1 block – PubChem AID 1565. Phosphoethanolamine/phosphocholine phosphatase (Homo sapiens), Q8TCT1. recombinant PHOSPHO1, absorbance phosphatase assay. inhibition, % at 13.3 µM. 290,000 compounds, 1.1% hits; in the data active means inhibition above about 60%
Target sequence (Q8TCT1 whole entry, looked up): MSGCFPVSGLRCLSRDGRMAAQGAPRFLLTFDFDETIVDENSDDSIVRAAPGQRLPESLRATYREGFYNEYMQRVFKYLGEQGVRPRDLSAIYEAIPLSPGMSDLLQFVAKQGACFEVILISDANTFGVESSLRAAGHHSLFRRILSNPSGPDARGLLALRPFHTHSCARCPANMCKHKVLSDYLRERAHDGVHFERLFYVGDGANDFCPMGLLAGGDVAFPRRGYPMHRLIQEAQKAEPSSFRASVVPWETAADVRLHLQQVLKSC
core dimer inh – inhibitors of HCV core protein dimerization, primary screen, biochemical, TR-FRET, high-throughput. TR-FRET GST/Flag-core106 dimerization, 1536-well. inhibition, % at 5 µM. 300,000 compounds, 0.33% hits. AID 1899, 2009;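 active means inhibition above the mean of all tested compounds plus 3 SD, set per screening campaign, cut at about 45% in these data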
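Material: Tagged HCV core106 pair (GST and Flag) | Amount: GST-core106 13.5 nM, Flag-core106 17 nM | Medium: KF-containing HEPES buffer, pH 7.45, DTT, CHAPS, BSA | Reagent: Eu donor and XL665 acceptor anti-tag antibodies | Schedule: 4 h at 22.5 °C | Technique: Time-resolved FRET, ex 340 nm, em 617 and 671 nm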
UBC9 SUMO inh – inhibitors of in vitro SUMOylation cascade, primary screen, biochemical, HTRF, uHTS; HTRF SUMOylation assay, SAE1/SAE2 + UBC9; 290,000 compounds, 0.36% hits; inhibition, % at 35 µM; SUMO-conjugating enzyme UBC9 (Homo sapiens), P63279; in the data active means inhibition above about 50%, passing the limit was not always enough
Target sequence (P63279 whole entry, looked up): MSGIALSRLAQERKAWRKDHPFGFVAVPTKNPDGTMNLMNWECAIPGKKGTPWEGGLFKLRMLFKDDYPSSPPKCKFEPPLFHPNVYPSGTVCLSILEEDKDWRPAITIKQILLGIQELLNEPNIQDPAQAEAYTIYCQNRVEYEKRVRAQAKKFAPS
A number is an active result; i = inactive; nt = not tested or not shown.

SMILES | VIM-2 inh | NS3 helicase inh | IMP-1 inhibitor | PHOSPHO1 block | core dimer inh | UBC9 SUMO inh
Cc1ccnc2nc(C(=O)OCC(=O)Nc3ccc4c(c3)OC(F)(F)O4)nn12 | i | i | 4.7 | i | i | i
Cc1cc(C)n2nc(C(=O)OCC(=O)N(C)C3CCCCC3)nc2n1 | nt | nt | nt | nt | i | nt
CCCC(=O)OCCNc1cc(SCc2ccco2)c2nonc2c1[N+](=O)[O-] | i | i | i | i | i | 90
O=C(CSc1nc2ccccc2nc1SCC(=O)N1CCCCC1)N1CCCCC1 | i | i | i | 71.1 | i | i
NC(=O)c1c(N)sc2c1CCCC2 | i | i | i | 92 | i | i
Cn1c(=O)[nH]c(=O)c2c1nc(SCC(=O)O)n2CCc1ccccc1 | i | i | i | 91 | i | i
Cn1cnnc1SCCCN1C(=O)c2cccc3cccc(c23)C1=O | i | i | i | i | i | i
Clc1ccccc1Cn1nnc2ccccc21 | i | i | i | i | i | i
COC(=O)c1ccc(CSc2ncnc3c2sc2nc(N4CCOCC4)c4c(c23)CCCC4)o1 | i | i | i | nt | 66 | nt
CCC1=[N+](C)CCn2c(C)ccc21 | i | i | i | 69 | i | i
CCOC(=O)CCCc1sc(N)nc1-c1[nH]c(=O)[nH]c1C | i | i | i | 87.5 | i | i
O=C(C1CCCO1)N1CCN(Cc2c(O)ccc3ccccc23)CC1 (stereo unspecified) | i | i | i | 104 | i | i
CN1CCN(c2oc(-c3ccccc3)nc2S(=O)(=O)c2ccc(Br)cc2)CC1 | i | i | i | 61.0 | i | i
CCOC(=O)CSc1nc2cc(OC)ccc2cc1C#N | i | i | i | i | i | i
Cc1cc(C)c2c(N)c(C(=O)c3ccc(Cl)cc3)sc2n1 | i | i | i | i | i | i
O=C(Cn1c(=O)n(Cc2ccco2)c(=O)c2c3c(sc21)CCCCC3)Nc1ccccc1 | i | i | i | i | 56 | i
O=C(O)CCCN1C(=O)/C(=C\c2ccccc2OCc2ccccc2)SC1=S | i | i | i | i | i | i
CC1CCCCN1C(=O)COC(=O)/C=C/c1ccc2ccccc2n1 (stereo unspecified) | i | i | i | i | i | i
COc1ccc(-c2nc(=S)[nH][nH]2)cc1 | i | i | i | 96.2 | i | i
Cc1cccc(C(=O)N[C@H](C(=O)OCc2cc(=O)n3c(n2)sc2ccccc23)C(C)C)c1 | i | i | i | i | 49 | i
CCc1ccc(C2C(C#N)=C(N)SC(N)=C2C#N)s1 | i | i | i | i | 53 | i
Cc1cc(C)cc(N2C(=O)CC(Sc3nnnn3-c3ccccc3)C2=O)c1 (stereo unspecified) | i | i | 7.2 | i | i | i
COc1ccc(Br)cc1/C=N/NC(=O)CNC(=O)/C=C/c1ccccc1 | i | i | i | i | i | i
O=C(N/N=C/c1ccncc1)c1cc2ccccc2cc1O | i | i | i | 61.0 | nt | i
CC(NC(=O)c1ccnn1C)C1CCCO1 (stereo unspecified) | i | i | i | i | i | i
NS(=O)(=O)c1cccc(NC(=O)Cc2ccc(Cl)c(Cl)c2)c1 | i | i | i | i | i | i
CC(=O)/C(=N/Nc1cccc(C)c1)N1CCOCC1 | i | i | i | 92 | i | i
CC1=C(C#N)C(=O)N(C2CCS(=O)(=O)C2)C(=O)/C1=C\c1ccco1 (stereo unspecified) | i | i | i | i | 77.7 | 90.3
COC(=O)c1ccc(NC(=O)CSc2nc(=O)n3cccc(C)c3n2)cc1 | nt | nt | nt | nt | i | nt
COCCn1c(SC(C(=O)Nc2cc(C)ccc2OC)c2ccccc2)nnc1-c1ccc(Cl)cc1 (stereo unspecified) | i | i | i | 63 | i | i
